# The list is not random: actives were taken first. Their share in the collection is about 1.9%.
# PG9 Ab binder = small molecules binding HIV-1 gp120 antibody PG9; TR-FRET gp120-PG9 antibody binding; inhibition, % at 6.7 µM; actives 0.43% (n = 360,000); in the data active means inhibition above about 8.5%
# Yeast superoxide = caloric restriction mimetics inhibiting age-related superoxide in yeast; S. cerevisiae aged cells, superoxide DHE fluorescence; hits give low values; superoxide response (% of plate mean), % at 10 µM; actives 0.18% (n = 330,000);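 active means superoxide response under a set limit, about three screen SD below normal, cut at about 65% in these data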;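 further: yeast aged for seven days with compound at 30 °C before DHE staining; 100% = average MFI of all compound-treated wells on the plate with controls excluded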
# beta cell repl = induces beta-cell replication in MIN6 cells; MIN6 cells proliferation, ATPlite luminescence, 48 h; cells starved in 0.2% serum; 100% = growth in 10% serum; proliferation, % at 10 µM; actives 0.29% (n = 330,000);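 active means compounds whose signal lies at least 3.5 SD above the mean of all wells on their plate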;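 further: 0% = DMSO-treated cells in low-serum medium and 100% = 10% serum control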
# Rce1 inh = blocks yeast Ras-converting enzyme | Q03530 | yeast membranes, quenched prenylated peptide cleavage fluorescence | calls only | actives 0.27% (n = 290,000);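 active means fall in fluorescence gain of 50% or more versus controls, with final raw signal at or below 3038400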;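 further: plate controls were neutral control wells for no effect and wells lacking membranes for full effect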
# UCH37 inh = blocks the human deubiquitinase UCH37; Q9Y5K5; purified proteasome/UCH37, Ub-AMC cleavage fluorescence; inhibition, % (no concentration beside the values); actives 0.33% (n = 330,000); AID 588478;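 active means mean inhibition over replicate wells above about 20%, limit read from the data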;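 further: 0% = compound-free wells with enzyme and 100% = wells lacking proteasome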
#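 System: Proteasome-associated human UCH37 deubiquitinase; Input: 0.15 nM proteasome in added enzyme buffer; Also added: Ub-AMC substrate from 1 µM stock; Incubation: 30 min compound-proteasome preincubation then 25 min substrate reaction, room temperature; Detection: fluorescence, ex 355 nm, em 460 nm; Read-out: % inhibition of Ub-AMC cleavage fluorescence; Benchmarks: no-proteasome and no-compound wells.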
# Rev-erbA mod = modulates human Rev-erb alpha binding to DNA; Rev-erbα–FITC-DNA binding, fluorescence polarization, 90 min; activity, % at 10 µM; actives 0.79% (n = 370,000); AID 1259318;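 active means activity above about 14%, limit read from the data; passing the limit was not always enough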;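 further: 0% = DMSO wells with 35 nM protein and 100% = DMSO wells with 750 nM protein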
# Target sequence (P20393 whole entry, looked up): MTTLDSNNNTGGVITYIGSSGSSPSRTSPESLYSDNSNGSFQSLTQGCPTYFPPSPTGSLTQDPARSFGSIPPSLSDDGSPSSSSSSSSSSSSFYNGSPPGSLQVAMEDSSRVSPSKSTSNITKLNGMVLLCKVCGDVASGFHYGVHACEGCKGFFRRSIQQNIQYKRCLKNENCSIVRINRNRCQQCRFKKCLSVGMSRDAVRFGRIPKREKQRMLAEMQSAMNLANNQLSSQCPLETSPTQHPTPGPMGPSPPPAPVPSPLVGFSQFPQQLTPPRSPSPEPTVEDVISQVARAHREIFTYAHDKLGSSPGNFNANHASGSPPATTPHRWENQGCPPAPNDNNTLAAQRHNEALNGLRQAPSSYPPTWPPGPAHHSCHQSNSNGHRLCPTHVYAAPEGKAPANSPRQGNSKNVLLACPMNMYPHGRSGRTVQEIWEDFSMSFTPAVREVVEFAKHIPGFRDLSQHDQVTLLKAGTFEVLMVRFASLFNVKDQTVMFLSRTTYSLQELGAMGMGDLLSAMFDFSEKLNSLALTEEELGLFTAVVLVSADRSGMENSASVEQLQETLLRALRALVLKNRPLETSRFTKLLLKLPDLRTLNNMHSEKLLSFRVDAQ
# Rev-erbA confirm = confirmation of modulators of human Rev-erb alpha DNA binding. shares compounds with Rev-erbA mod. Rev-erb alpha FITC-DNA binding, fluorescence polarization, 90 min. activation, % at 25 µM. actives 61% (n = 3,000). AID 1259319;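 active means activation at or above a set limit, or at least 3 SD above the negative control mean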;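 further: 0% = 35 nM protein with DMSO and 100% = 750 nM protein high control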
# RORg counter = affects RORgamma DNA binding in a Rev-erb alpha counter-screen; shares compounds with Rev-erbA mod; purified RORgamma protein-FITC-DNA binding, fluorescence polarization; IC50, µM; actives 8% (n = 910); AID 1259320;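 active means Compounds whose fitted half-maximal concentration for disrupting protein-DNA binding is below 10 micromolar; the record names Rev-erb in its text, so the target is in doubt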
# * marks the source's active call; other numbers are inactive results; i = inactive; . = no result given; + = active, no number.
SMILES,PG9 Ab binder,Yeast superoxide,beta cell repl,Rce1 inh,UCH37 inh,Rev-erbA mod,Rev-erbA confirm,others
CCn1cc(C(=O)NCCc2ccccc2C)c(=O)c2ccc(C)nc21,-1.6,109.8,-0.3,i,-0.5,43.6*,51.9*,RORg counter=3.77*
CC(=NNC(=O)C(N)=O)c1cccc(C(F)(F)F)c1,.,.,.,.,3.5,.,.,
CCCc1cc(=O)oc2cc(C)cc(OC(C)C(=O)NCc3ccncc3)c12 (stereo not given),-1.7,98.4,2.9,i,-142.4,23.4*,21.2*,
Cn1c2ccccc2c(=O)c2c(=O)n(CCCc3ccccc3)cnc21,.,.,.,.,.,-2.9,.,
CCc1ccc2c(Cl)c(C(=O)NN=Cc3c[nH]c4ccccc34)sc2c1,.,.,.,.,-7.1,.,.,
Cc1ccccc1OCC(=O)Nc1ccccc1N1CCOCC1,1.5,103.9,-3.0,i,-4.9,4.4,.,
Cc1cc(C)c2oc(C(=O)Nc3nnc(C(C)C)s3)cc(=O)c2c1,-1.0,123.3,0.5,.,14.3,4.0,.,
OC(COc1cccc2ccccc12)CN1CCN(c2cccc(Cl)c2)CC1 (stereo not given),-0.5,102.6,-4.8,i,7.2,0.4,.,
COc1ccc(-c2cc(-c3cccs3)c(C#N)c(SCC(=O)NCc3ccccc3OC)n2)cc1,2.2,115.8,-3.4,i,-110.2,46.1*,25.5*,
CCCOc1ccc(-c2c(C(=O)NN=CC3CC=CCC3)nnn2-c2nonc2N)cc1 (stereo not given),.,.,.,.,3.1,.,.,
CC(C)NC(=O)c1cc2c(-c3ccc(Cl)cc3)nn(C)c2s1,-1.0,96.9,-2.1,i,-8.3,-1.0,.,
CNC(=O)CSc1nc(-c2ccccc2)c(-c2ccccc2)o1,0.0,96.8,-0.8,i,-3.7,14.0*,11.2,
COc1cc2oc(=O)c3c(c2cc1OCC(=O)c1c(C)n(C)c2ccccc12)CCCC3,-1.1,105.2,0.0,i,-120.6,36.1*,-12.3,
O=C(CSc1ncnc2c(-c3ccc(Cl)cc3)nsc12)c1ccccc1,1.2,105.5,-3.3,i,-22.4,33.8*,18.9*,
C=CCOc1ccc(C=NNC(=O)c2c(C)nc3ccc(Cl)cn23)cc1,.,.,.,.,3.4,.,.,
CCCCc1cc(=O)oc2cc(OCC(=O)N3CCc4ccccc43)ccc12,-1.2,94.8,0.5,i,-40.2,15.5,.,
COc1ccc(/C=N/Nc2nc(N3CCCC3)nc(N3CCCC3)n2)cc1,0.2,92.0,.,i,.,0.0,.,
O=C(c1cc2cc(Cl)ccc2[nH]1)N1CCN(c2ccccc2F)CC1,2.3,67.3,1.6,i,1.2,1.3,.,
CCN1C(=O)CSC1=NC12CC3CC(CC(C3)C1)C2,-0.3,90.0,2.0,i,4.6,49.1*,58.4*,RORg counter=>40
Cc1ccc(N(Cc2cc3cc(C)ccc3[nH]c2=O)C(=O)c2cccs2)cc1,0.7,92.4,-2.5,i,0.1,47.9*,79.4*,RORg counter=>40
CCc1ccc(-c2cc3c(=O)n(CC(=O)N4CCCC4)nc(C)n3n2)cc1,-0.8,116.1,-1.6,i,4.8,49.4*,19.9*,
c1ccc(-c2nc(SCc3nc4ccccc4[nH]3)c3oc4ccccc4c3n2)cc1,-1.7,101.0,-3.0,.,1.9,46.3*,45.0*,RORg counter=>40
C=CCOc1ccc(C=NNC(=O)CN(c2cc(Cl)ccc2OC)S(=O)(=O)c2ccc(C)c([N+](=O)[O-])c2)cc1,.,.,.,.,5.1,.,.,
CCN1C(=O)c2cccc3c(S(=O)(=O)N4CCC(C)CC4)ccc1c23,0.9,100.5,-5.2,.,-157.1,4.9,.,
CCOc1ccccc1NC(=O)c1cnc2n(c1=O)CCS2,0.2,106.0,0.4,i,-11.5,45.9*,37.9*,RORg counter=>40
SMILES,PG9 Ab binder,Yeast superoxide,beta cell repl,Rce1 inh,UCH37 inh,Rev-erbA mod,Rev-erbA confirm,others
O=C1CCCC2=C1C(c1ccc(Cl)cc1)n1c(sc(=Cc3ccc4ccncc4c3)c1=O)=N2 (stereo not given),.,.,.,.,-2.6,.,.,
N#C/C(=N\Nc1ccc([N+](=O)[O-])cc1)C(N)=S,-5.8,105.7,-4.0,i,.,35.4*,29.2*,
O=c1[nH]nc(Cc2ccc(-c3ccccc3Cl)o2)c2ccccc12,-0.5,94.0,-2.6,i,-1.5,33.7*,16.6*,
O=c1c2ccccc2sc2ccc(C#CC3(O)CCCCC3)cc12,-1.6,112.1,-9.0,i,-0.9,3.0,.,
COc1cc(OC)c(NC(=O)c2sc3ncn(CC(=O)N4CCN(c5ccccn5)CC4)c(=O)c3c2C)cc1Cl,8.6,99.2,-1.1,i,-58.3,21.5,.,
CCOC(=O)c1c(-c2ccccc2)csc1NC(=O)c1cccc(N2C(=O)CCC2=O)c1,1.3,118.5,1.3,i,-328.2,26.0*,9.0,
O=S(=O)([N-]c1nc2ccccc2nc1-n1cc[n+](Cc2ccccc2)c1)c1ccc(Br)cc1,-1.1,91.6,0.6,i,-58.9,66.8*,46.5*,RORg counter=5.02*
CCCCCn1c(SCC(=O)c2ccccc2)nc2cc(C(=O)NCC3CCCO3)ccc2c1=O (stereo not given),-0.9,.,.,.,1.2,68.7*,25.3*,
Cc1cc(C)nc(NC(=S)Nc2ccc(Br)cc2Cl)c1,-1.7,98.4,2.6,i,0.9,1.8,.,
CC(=O)Nc1ccc(S(=O)(=O)Nc2ccn(Cc3ccccc3Cl)n2)cc1,-1.7,.,-0.9,i,4.8,14.7*,-3.2,
CC(=NNS(=O)(=O)c1ccc(Cl)cc1)c1ccncc1,.,.,.,.,-0.6,.,.,
CC1(C(=O)NS(=O)(=O)c2cccc(Cl)c2)CCN1C(=O)CC1CCCCC1 (stereo not given),-1.8,.,.,.,.,16.4*,3.5,
Cc1ccc(-n2ncc(C#N)c2N=CN(C)C)cc1,.,.,.,.,-0.8,.,.,
CC1CCN(c2ccc3nnc(CCC(=O)Nc4ccc(F)c(F)c4)n3n2)CC1,-1.8,101.3,-2.5,i,-12.6,28.3*,2.3,
CCCOc1ccc(-c2c(C(=O)NN=Cc3ccncc3)nnn2-c2nonc2N)cc1,.,.,.,.,2.9,.,.,
O=C(CNC(=O)c1sc2ccccc2c1Cl)NCc1ccccc1,-8.7,125.2,-0.3,i,3.6,22.1*,11.3,
Cc1ccc(Cc2c(-c3ccc(C)cc3)nc3ccc(Br)cn23)cc1,3.0,.,.,.,.,14.1,.,
O=C(Nc1ccccc1Cl)C1Cc2ccccc2OC1=NO (stereo not given),.,.,.,.,4.0,.,.,
Cc1cc2nc(/C(C#N)=C\c3ccc(-c4ccccc4C(=O)O)o3)[nH]c2cc1C,-13.2,97.3,-4.3,i,18.5,41.8*,29.9*,
CCSc1nnc(-c2ccc(Cl)cc2)c2ccccc12,1.1,99.2,6.4,i,4.0,239.1*,288.7*,RORg counter=>40
Cc1ccc2nsnc2c1S(=O)(=O)N(Cc1ccco1)Cc1cc2cccc(C)c2[nH]c1=O,.,76.6,-1.3,i,-23.9,26.4*,14.5,
CC12CCC(=O)N1C(C(=O)Nc1cc(C(F)(F)F)ccc1N1CCCCC1)CS2 (stereo not given),1.6,93.7,-6.2,i,1.5,15.4*,13.8,
CCOC(=O)c1cc(C)nc(SC)c1C#N,-1.2,116.3,-1.1,i,0.7,-1.0,.,
C[n+]1cc(C(=O)N2CCCCC2)ccc1/C=C/c1c[nH]c2ccccc12,-10.2,103.1,-2.1,i,23.5*,74.7*,57.6*,RORg counter=>40
O=C(CSc1nc(-c2ccco2)cc(C(F)(F)F)n1)NN1CCOCC1,-1.0,102.6,0.5,i,1.8,-0.1,.,

# Bioassay records: PubChem, several laboratories
